Drawing on ChEMBL document CHEMBL2401703, “Synthesis of pyrazolo[1,5-a][1,3,5]triazine derivatives as inhibitors of thymidine phosphorylase” (Eur J Med Chem, 2013), this text covers inhibition, IC50 and Ratio IC50 for 51 compounds.

The target of experiment [1] is Thymidine phosphorylase (Escherichia coli K-12) (UniProt P07650). Kind of experiment: Inhibition of recombinant Escherichia coli thymidine phosphorylase using thymidine as substrate at 50 uM by UV-spectrophotometric analysis relative to control. An outline of the steps: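 TP (1.5 U/ml stock in pH 7.0 phosphate buffer) mixed with compound in DMSO (DMSO alone as blank) and thymidine (5 mM stock, 200 µl into 1 ml total) in pH 7.4 phosphate buffer. Absorbance decrease at 290 nm read at 4, 8, 12, 16 and 20 min. Velocity taken from the slope of a linear fit. Percent inhibition calculated versus the blank.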

The target of another experiment is Thymidine phosphorylase (Escherichia coli K-12, UniProt P07650). Kind of experiment: Inhibition of recombinant Escherichia coli thymidine phosphorylase using thymidine as substrate by UV-spectrophotometric analysis.
The target in experiment [2] is Thymidine phosphorylase (Escherichia coli K-12) (UniProt P07650). Kind of experiment: Ratio of 7-deazaxanthine IC50 to compound IC50 for recombinant Escherichia coli thymidine phosphorylase.
The target is the same in experiment [3]. Kind of experiment: Non-competitive inhibition of recombinant Escherichia coli thymidine phosphorylase using thymidine as substrate at 0.01 to 0.2 uM by Lineweaver-burk plot analysis.

Each structure is given as a SMILES string. Activity calls are given as the source filed them. The rule behind the calls is not given here.

Thymidine phosphorylase (Escherichia coli K-12), sequence (P07650 whole entry, looked up): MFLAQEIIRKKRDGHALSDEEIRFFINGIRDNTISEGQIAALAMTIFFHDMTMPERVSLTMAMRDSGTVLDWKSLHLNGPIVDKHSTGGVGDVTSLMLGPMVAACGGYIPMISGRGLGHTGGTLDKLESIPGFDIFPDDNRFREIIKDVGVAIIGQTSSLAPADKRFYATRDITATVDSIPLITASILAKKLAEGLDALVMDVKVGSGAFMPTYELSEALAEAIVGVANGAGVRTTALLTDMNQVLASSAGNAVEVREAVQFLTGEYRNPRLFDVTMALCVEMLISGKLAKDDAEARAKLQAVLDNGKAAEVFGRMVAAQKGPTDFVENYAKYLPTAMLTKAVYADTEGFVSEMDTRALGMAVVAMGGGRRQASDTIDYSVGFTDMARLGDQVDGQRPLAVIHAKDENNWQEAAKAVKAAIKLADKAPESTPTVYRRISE
Thymidine phosphorylase, sequence (P07650 whole entry): as the sequence (P07650 whole entry, looked up) above

The term inhibition denotes the change of the read-out against control, counted positive when it falls. Take `O=c1[nH]c(=O)n2nccc2[nH]1`: the inhibition in experiment [1] is below 50%.

For the compound `O=c1[nH]c(=O)n2ncc(Br)c2[nH]1`, the inhibition in experiment [1] is below 50%. By IC50 is commonly meant the point on the concentration scale where inhibition reaches its midpoint. In the case of `O=c1[nH]c(=S)[nH]c2cc(-c3ccc(Br)cc3)nn12`, the inhibition in experiment [1] is 50%. On Thymidine phosphorylase, the IC50 stood at 34.9 µM. Regarding `O=c1[nH]c(=S)[nH]c2ccnn12`, the inhibition in experiment [1] was below 50%. At Thymidine phosphorylase, the IC50 is 68.2 µM. Consider `CC(C)(C)c1ccc(-c2cc3[nH]c(=O)[nH]c(=O)n3n2)cc1`, for which the inhibition in experiment [1] was below 50%. For the compound `O=c1[nH]c(=O)n2nc(-c3ccccc3)cc2[nH]1`, the inhibition in experiment [1] was below 50%. Turning to `CC(C)(C)c1ccc(-c2cnn3c(=O)[nH]c(=S)[nH]c23)cc1`, the inhibition in experiment [1] is 50%. Further, the IC50 on Thymidine phosphorylase stood at 5.6 µM. Regarding `O=c1[nH]c(=O)n2nc(-c3ccc(F)cc3)cc2[nH]1`, in experiment [1], the inhibition is below 50%. As for `O=c1[nH]c(=S)[nH]c2cc(-c3ccc(Cl)cc3)nn12`, the inhibition in experiment [1] came to 50%. The 50% inhibitory concentration (IC50) on Thymidine phosphorylase worked out at 33.5 µM. The like results for `COc1ccc(-c2cnn3c(=O)[nH]c(=S)[nH]c23)cc1` were, in that order, 50% and 39.7 µM. On to `CC(C)(C)c1cc2[nH]c(=S)[nH]c(=O)n2n1`, for which the inhibition in experiment [1] amounted to 50%. The IC50 at Thymidine phosphorylase was found to be 29.1 µM. `COc1ccc(-c2cnn3c(=O)[nH]c(=O)[nH]c23)cc1`: the inhibition in experiment [1] is below 50%. In the case of `COc1ccc(-c2cc3[nH]c(=S)[nH]c(=O)n3n2)cc1`, the inhibition in experiment [1] came out at 50%. The IC50 on Thymidine phosphorylase stood at 28.4 µM. In the case of `O=c1[nH]c(=S)[nH]c2c(-c3ccc(I)cc3)cnn12`, the IC50 at Thymidine phosphorylase was 0.21 µM. Moreover, the Ratio IC50 in experiment [2] came out at 150. For the compound `CC(C)(C)c1ccc(-c2cc3[nH]c(=S)[nH]c(=O)n3n2)cc1`, the inhibition in experiment [1] was 50%. Moreover, the concentration for half-maximal inhibition (IC50) on Thymidine phosphorylase was 6.6 µM. The corresponding values for `Cc1cc2[nH]c(=S)[nH]c(=O)n2n1` are below 50% and 79.4 µM. The like results for `O=c1[nH]c(=S)[nH]c2cc(-c3ccc(C(F)(F)F)cc3)nn12` were, in that order, 50% and 9.9 µM. As for `O=c1[nH]c(=O)n2ncc(-c3ccc(C(F)(F)F)cc3)c2[nH]1`, the inhibition in experiment [1] is below 50%. Still for that read-out and setting: as for `O=c1[nH]c(=O)n2nc(C(F)(F)F)cc2[nH]1`, the figure is below 50%.

Turning to `O=c1[nH]c(=S)[nH]c2c(Br)cnn12`, the inhibition in experiment [1] is 50%. Also, the IC50 at Thymidine phosphorylase was 44.4 µM. Regarding `O=c1[nH]c(=S)[nH]c2c(-c3ccc(F)cc3)cnn12`, in experiment [1], the inhibition is 50%. Besides, the IC50 at Thymidine phosphorylase was 10.5 µM. Consider `Cc1ccc(-c2cnn3c(=O)[nH]c(=O)[nH]c23)cc1`, for which the inhibition in experiment [1] is below 50%. For the compound `Cc1cc2[nH]c(=O)[nH]c(=O)n2n1`, the inhibition in experiment [1] was below 50%. Turning to `O=c1[nH]c(=S)[nH]c2c(I)cnn12`, in experiment [1], the inhibition worked out at 50%. The IC50 at Thymidine phosphorylase turned out to be 20.8 µM. With `Cc1ccc(-c2cc3[nH]c(=O)[nH]c(=O)n3n2)cc1`, the inhibition in experiment [1] was below 50%. Consider `O=c1[nH]c(=S)[nH]c2c(-c3ccccc3)cnn12`, for which, in experiment [1], the inhibition is 50%. In addition, the IC50 at Thymidine phosphorylase amounted to 26.3 µM. With `O=c1[nH]c(=O)n2ncc(-c3ccc(Cl)cc3)c2[nH]1`, in experiment [1], the inhibition is below 50%. For the compound `O=c1[nH]c(=O)n2ncc(-c3ccccc3)c2[nH]1`, the inhibition in experiment [1] is below 50%. For the compound `O=c1[nH]c(=S)[nH]c2c(-c3ccc(Cl)cc3)cnn12`, the inhibition in experiment [1] is 50%. At Thymidine phosphorylase, the IC50 is 0.54 µM. For `O=c1[nH]c(=S)[nH]c2cc(C(F)(F)F)nn12`, the inhibition in experiment [1] was 50%. Further, the IC50 at Thymidine phosphorylase was 32.6 µM. Take `O=c1[nH]c(=S)[nH]c2c(-c3ccc(C(F)(F)F)cc3)cnn12`: the inhibition in experiment [1] was determined as 50%. At Thymidine phosphorylase, the IC50 was 0.24 µM. Take `Cc1cnn2c(=O)[nH]c(=S)[nH]c12`: the inhibition in experiment [1] is below 50%. In addition, the IC50 on Thymidine phosphorylase worked out at 87.3 µM. For the compound `CC(C)(C)c1ccc(-c2cnn3c(=O)[nH]c(=O)[nH]c23)cc1`, the inhibition in experiment [1] was below 50%. Same read-out and setting: then `O=c1[nH]c(=O)n2nc(-c3ccc(C(F)(F)F)cc3)cc2[nH]1`, with below 50%.

As for `CC(C)(C)c1cc2[nH]c(=O)[nH]c(=O)n2n1`, the inhibition in experiment [1] was below 50%. Same read-out and setting: then `O=c1[nH]c(=O)n2nc(-c3ccc(Br)cc3)cc2[nH]1`, with below 50%. In the case of `CCOc1ccc(-c2cnn3c(=O)[nH]c(=S)[nH]c23)cc1`, the IC50 at Thymidine phosphorylase was found to be 15.5 µM.

Consider `O=c1[nH]c(=S)[nH]c2c(-c3ccc(Br)cc3)cnn12`, for which the inhibition in experiment [1] amounted to 50%. Further, the IC50 at Thymidine phosphorylase amounted to 0.63 µM. Turning to `O=c1[nH]c(=O)n2ncc(-c3ccc(F)cc3)c2[nH]1`, the inhibition in experiment [1] is below 50%. As to `O=c1[nH]c(=O)n2ncc(I)c2[nH]1`, the inhibition in experiment [1] is below 50%. The same measure, in the same setting: as for `O=c1[nH]c(=O)n2ncc(-c3ccc(Br)cc3)c2[nH]1`, the figure is below 50%. Same read-out and setting: as for `O=c1[nH]c(=O)n2ncc(Cl)c2[nH]1`, the figure is below 50%. Turning to `Cc1ccc(-c2cc3[nH]c(=S)[nH]c(=O)n3n2)cc1`, the inhibition in experiment [1] stood at 50%. Further, the IC50 at Thymidine phosphorylase stood at 19.3 µM.

For the compound `O=c1[nH]c(=S)[nH]c2cc(-c3ccc(F)cc3)nn12`, the inhibition in experiment [1] turned out to be 50%. Besides, the IC50 on Thymidine phosphorylase is 41.7 µM.

Turning to `Cc1ccc(-c2cnn3c(=O)[nH]c(=S)[nH]c23)cc1`, the inhibition in experiment [1] turned out to be 50%. For the same compound, the IC50 at Thymidine phosphorylase amounted to 1.7 µM.

Regarding `O=c1[nH]c(=S)[nH]c2c(-c3ccc(S(F)(F)(F)(F)F)cc3)cnn12`, on Thymidine phosphorylase, the IC50 stood at 0.04 µM. The Ratio IC50 in experiment [2] was 800. Further, the inhibition result in experiment [3] is “Active”. Regarding `O=c1[nH]c(=S)[nH]c2c(-c3ccc([N+](=O)[O-])cc3)cnn12`, on Thymidine phosphorylase, the IC50 was 0.58 µM.

Turning to `O=c1[nH]c(=O)n2nc(-c3ccc(Cl)cc3)cc2[nH]1`, the inhibition in experiment [1] was below 50%. Turning to `COc1ccc(-c2cc3[nH]c(=O)[nH]c(=O)n3n2)cc1`, the inhibition in experiment [1] was below 50%. `O=c1[nH]c(=S)[nH]c2c(Cl)cnn12`: the inhibition in experiment [1] was 50%. Besides, the IC50 at Thymidine phosphorylase came out at 27.6 µM. In the case of `Cc1cnn2c(=O)[nH]c(=O)[nH]c12`, the inhibition in experiment [1] is below 50%.
